Laboratory results reported in ChEMBL document CHEMBL5500359, “Identification of a new bisindolinone arresting IGROV1 cells proliferation” (Eur J Med Chem, 2024).
Active and inactive are the calls of the source. The calls are words filed in the database; no cut-off is given here.

Columns and labels:
Colon carcinoma cell = assay: Cytotoxicity against human Colon carcinoma cells incubated for 48 hrs by SRB assay; assay type: functional
Procedure, shortened: (§1)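 NCI-60 five-concentration screen: lines seeded 5×10^3–4×10^4 cells/well depending on line; compound diluted in fresh medium at scalar concentrations 0–100 or 0–1000 μM; 48 h exposure, in situ fixation, sulforhodamine B protein staining, optical density read; GI50, TGI and LC50 per NCI procedures; panel mean = mean graph midpoint.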

IGROV-1 [1] = assay: Induction of DNA damage in human IGROV-1 cells assessed as increase in gamma-H2AX phosphorylation at 5 uM pretreated for 24 hrs followed by UV exposure for 6 hrs by Western blot analysis; assay type: functional, cell-based; details: time 30.0 hrs
Procedure, shortened: (§2)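 IGROV1 pretreated 24 h with 5 μM, then UV-irradiated with a 7.5 W lamp for 3 min; UV alone as positive control. Cyclin D1 and RAD51 by RIPA-lysate Western blot normalized to α-tubulin; γH2AX by acid-extracted histone blot normalized to H1; percent of vehicle, mean ± SD, three experiments.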

IGROV-1 [2] = assay: Cytotoxicity against human IGROV-1 cells assessed as reduction in cell viability incubated for 24 hrs by MTT assay; assay type: functional, cell-based; details: IGROV-1, 24 h
Procedure, shortened: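 IGROV1 and HDFa in RPMI 1640 + 10% FCS, 2 mM glutamine, 37 °C, 5% CO2; seeded 1.5×10^4/well, after 24 h exposed 24 h to 0.010–500 μM (DMSO ≤0.1%). MTT 0.2 mg/mL in PBS 2 h at 37 °C, absorbance 570 nm; IC50 from dose-response, three independent experiments each in triplicate; SI = HDFa IC50/IGROV1 IC50.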

CNS carcinoma cell = assay: Cytostatic activity against human CNS carcinoma cells incubated for 48 hrs by SRB assay; assay type: functional; procedure, shortened: as §1
[3] = Upregulation of histone H4 acetylation in human IGROV-1 cells incubated for 6 hrs by Western blot analysis relative to control; assay type: functional
Procedure, shortened: (§3)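 IGROV1 seeded 1.5×10^4 cells/cm², after 48 h exposed 6 h to 5 μM final; histones acid-extracted (0.4 N H2SO4) from nuclei isolated with 10 mM butyrate washes, acetone-precipitated, 15% SDS-PAGE, blotted with anti-acetyl-lysine; densitometry normalized to histone H1, percent of vehicle, mean ± SD of three experiments.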

[4] = test system: Panel NCI-60 (60 carcinoma cell lines); assay: Cell growth inhibition of human Panel NCI-60 (60 carcinoma cell lines) incubated for 48 hrs by SRB assay; assay type: functional; procedure, shortened: as §1
IGROV-1 [5] = assay: Effect on p21 level in human IGROV-1 cells at 5 uM incubated for 6 hrs by Western blot analysis; assay type: functional, cell-based
NSCLC = assay: Cell growth inhibition of human NSCLC cells incubated for 48 hrs by SRB assay; assay type: functional; procedure, shortened: as §1
[6] = Cell growth inhibition of human Leukemia cancer cells incubated for 48 hrs by SRB assay; assay type: functional; procedure, shortened: as §1
IGROV-1 [7] = assay: Induction of cell cycle arrest in human IGROV-1 cells assessed as increase in cell accumulation at G0/G1 phase at 5 uM incubated for 24 hrs by PI staining based flow cytometry relative to control; assay type: functional
Procedure, shortened: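 IGROV1 plated 2×10^4 cells/cm², after 24 h given 5 μM for 24 h; cells detached, PBS-washed, stained 30 min at room temperature in dark with 50 μg/mL propidium iodide, 10 μg/mL RNase, 0.01% Igepal, 0.1% sodium citrate; DNA content by flow cytometry, phase percentages versus untreated.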

IGROV-1 [8] = assay: Anti-motility activity in human IGROV-1 cells assessed as decrease in cell velocity at 5 uM incubated for 24 hrs; assay type: functional, cell-based
Procedure, shortened: (§4)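 Livecyte quantitative phase imaging, label-free single-cell tracking; IGROV1 seeded 4×10^3/well, treated after 24 h with 5 μM in six replicates; frames every 60 min for 2 days, 10× objective, 37 °C, 5% CO2. Each cell tracked for displacement, instantaneous velocity and directionality.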

HDFa (Homo sapiens) = assay: Antiproliferative activity against human HDFa cells assessed as doubling time at 5 uM measured after 48 hrs (reference value: 35 hrs)
Prostatic carcinoma cell = assay: Cell growth inhibition of human Prostate carcinoma cells incubated for 48 hrs by SRB assay; assay type: functional; procedure, shortened: as §1
Ovarian cancer cell line = assay: Cytotoxicity against human Ovarian cancer cells incubated for 48 hrs by SRB assay; assay type: functional; procedure, shortened: as §1
[9] = Upregulation of histone H2/H3 acetylation in human IGROV-1 cells incubated for 6 hrs by Western blot analysis relative to control; assay type: functional; procedure, shortened: as §3
Renal cancer cell line = assay: Cytostatic activity against human Renal cancer cells incubated for 48 hrs by SRB assay; assay type: functional; procedure, shortened: as §1
IGROV-1 [10] = assay: Downregulation of CCND1 level in human IGROV-1 cells at 5 uM pretreated for 24 hrs followed by UV exposure for 6 hrs by Western blot analysis; assay type: functional, cell-based; details: time 30.0 hrs; procedure, shortened: as §2
IGROV-1 [11] = assay: Anti-motility activity in human IGROV-1 cells assessed as decrease in cell displacement at 5 uM incubated for 24 hrs; assay type: functional, cell-based; procedure, shortened: as §4
IGROV-1 [12] = assay: Antiproliferative activity against human IGROV-1 cells assessed as doubling time at 5 uM incubated for 24 to 48 hrs (reference value: 23.9 +/- 2.4 hrs); assay type: functional; details: time 24-48 hrs
Procedure, shortened: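 Quantitative phase imaging on IGROV1 seeded 4×10^3/well, 24 h later given 5 μM (six replicates; DMSO ≤0.1% final). Images hourly for 2 days at 37 °C, 5% CO2. Cell count and confluence normalized to experiment start; doubling time derived from growth.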

SMILES: CC(C)(C)c1cc(/C=C2/C(=O)Nc3cc(Cl)ccc32)c(O)c(/C=C2/C(=O)Nc3cc(Cl)ccc32)c1
- GI (Colon carcinoma cell): 37.15 µM
- Activity (IGROV-1 [1]): Active
- IC50 (IGROV-1 [2]): 6.06 µM
- GI (CNS carcinoma cell): 11.75 µM
- Activity [3]: 68.5%
- GI50 [4]: 3.02 µM
- Activity (IGROV-1 [5]): inactive
- GI (NSCLC): 3.63 µM
- GI50 [6]: 2.45 µM
- Activity (IGROV-1 [7]): 13.4%
- Activity (IGROV-1 [8]): Active
- Time (HDFa (Homo sapiens)): 56 h
- GI (Prostatic carcinoma cell): 3.63 µM
- GI (Ovarian cancer cell line): 30.9 µM
- Activity [9]: 55.2%
- GI (Renal cancer cell line): 11.22 µM
- Activity (IGROV-1 [10]): Active
- Activity (IGROV-1 [11]): Active
- Time (IGROV-1 [12]): 113.3 h
